System: Fibroblast
Test: Multiplex assay against human fibroblast
Type: toxicity, cell-based
Procedure, shortened: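 Compound was added to live cells that had been stained at seeding with Hoechst33342, BioTracker Green Microtubule Cytoskeleton Dye, MitoTracker Red and Annexin V Alexa Fluor 680, and imaging followed on a CQ1 microscope at 37°C and 5% CO2. CellPathfinder machine-learning gating divided cells into Hoechst high-intensity objects or normal cells, normal cells into healthy, pyknosed or fragmented nuclei, and pyknosed cells into mitotic or apoptotic. Tubulin, mitochondrial-mass and membrane-permeability phenotypes are per cents of healthy-nucleus cells.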

[1] = 12 h, 1 µM, compound concentration 1 uM, replicate 1
[2] = 12 h, 1 µM, compound concentration 1 uM, replicate 2
[3] = 12 h, 10 µM, compound concentration 10 uM, replicate 1
[4] = 12 h, 10 µM, compound concentration 10 uM, replicate 2
[5] = 24 h, 1 µM, compound concentration 1 uM, replicate 1
[6] = 24 h, 1 µM, compound concentration 1 uM, replicate 2
[7] = 24 h, 10 µM, compound concentration 10 uM, replicate 1
[8] = 24 h, 10 µM, compound concentration 10 uM, replicate 2
[9] = 48 h, 1 µM, compound concentration 1 uM, replicate 1
[10] = 48 h, 1 µM, compound concentration 1 uM, replicate 2
[11] = 48 h, 10 µM, compound concentration 10 uM, replicate 1
[12] = 48 h, 10 µM, compound concentration 10 uM, replicate 2

CN1CCN(c2cc(-c3ccccc3)nc(N)n2)CC1
Population Apoptotic (%) [1]: 47% | Population Fragmented Nuclei (%) [1]: 15% | Population Healthy Nuclei (%) [1]: 68% | Population Hoechst High Intensity Objects (%) [1]: 2% | Population Membrane Permeable-Phenotype (%) [1]: 1% | Population Mitochondria Different-Phenotype (%) [1]: 10% | Population Mitotic Cells (%) [1]: 52% | Population Normal (%) [1]: 97% | Population Pyknosed Nuclei (%) [1]: 15% | Population Tubulin-Different-Phenotype (%) [1]: 25% | Total Cell Count [1]: 135 | Population Apoptotic (%) [2]: 37% | Population Fragmented Nuclei (%) [2]: 28% | Population Healthy Nuclei (%) [2]: 45% | Population Hoechst High Intensity Objects (%) [2]: 5% | Population Membrane Permeable-Phenotype (%) [2]: 11% | Population Mitochondria Different-Phenotype (%) [2]: 11% | Population Mitotic Cells (%) [2]: 62% | Population Normal (%) [2]: 94% | Population Pyknosed Nuclei (%) [2]: 26% | Population Tubulin-Different-Phenotype (%) [2]: 66% | Total Cell Count [2]: 97 | Population Apoptotic (%) [3]: 48% | Population Fragmented Nuclei (%) [3]: 16% | Population Healthy Nuclei (%) [3]: 67% | Population Hoechst High Intensity Objects (%) [3]: 2% | Population Membrane Permeable-Phenotype (%) [3]: 0% | Population Mitochondria Different-Phenotype (%) [3]: 6% | Population Mitotic Cells (%) [3]: 51% | Population Normal (%) [3]: 97% | Population Pyknosed Nuclei (%) [3]: 15% | Population Tubulin-Different-Phenotype (%) [3]: 44% | Total Cell Count [3]: 216 | Population Apoptotic (%) [4]: 36% | Population Fragmented Nuclei (%) [4]: 40% | Population Healthy Nuclei (%) [4]: 36% | Population Hoechst High Intensity Objects (%) [4]: 7% | Population Membrane Permeable-Phenotype (%) [4]: 10% | Population Mitochondria Different-Phenotype (%) [4]: 12% | Population Mitotic Cells (%) [4]: 64% | Population Normal (%) [4]: 92% | Population Pyknosed Nuclei (%) [4]: 22% | Population Tubulin-Different-Phenotype (%) [4]: 67% | Total Cell Count [4]: 118 | Population Apoptotic (%) [5]: 75% | Population Fragmented Nuclei (%) [5]: 17% | Population Healthy Nuclei (%) [5]: 65% | Population Hoechst High Intensity Objects (%) [5]: 2% | Population Membrane Permeable-Phenotype (%) [5]: 1% | Population Mitochondria Different-Phenotype (%) [5]: 3% | Population Mitotic Cells (%) [5]: 25% | Population Normal (%) [5]: 97% | Population Pyknosed Nuclei (%) [5]: 16% | Population Tubulin-Different-Phenotype (%) [5]: 19% | Total Cell Count [5]: 145 | Population Apoptotic (%) [6]: 47% | Population Fragmented Nuclei (%) [6]: 36% | Population Healthy Nuclei (%) [6]: 44% | Population Membrane Permeable-Phenotype (%) [6]: 8% | Population Mitochondria Different-Phenotype (%) [6]: 8% | Population Mitotic Cells (%) [6]: 52% | Population Pyknosed Nuclei (%) [6]: 18% | Population Tubulin-Different-Phenotype (%) [6]: 50% | Total Cell Count [6]: 106 | Population Apoptotic (%) [7]: 41% | Population Fragmented Nuclei (%) [7]: 12% | Population Healthy Nuclei (%) [7]: 70% | Population Hoechst High Intensity Objects (%) [7]: 2% | Population Membrane Permeable-Phenotype (%) [7]: 1% | Population Mitochondria Different-Phenotype (%) [7]: 6% | Population Mitotic Cells (%) [7]: 58% | Population Normal (%) [7]: 97% | Population Pyknosed Nuclei (%) [7]: 17% | Population Tubulin-Different-Phenotype (%) [7]: 41% | Total Cell Count [7]: 213 | Population Apoptotic (%) [8]: 29% | Population Fragmented Nuclei (%) [8]: 33% | Population Healthy Nuclei (%) [8]: 43% | Population Membrane Permeable-Phenotype (%) [8]: 4% | Population Mitotic Cells (%) [8]: 70% | Population Pyknosed Nuclei (%) [8]: 23% | Population Tubulin-Different-Phenotype (%) [8]: 64% | Total Cell Count [8]: 107 | Population Apoptotic (%) [9]: 70% | Population Fragmented Nuclei (%) [9]: 22% | Population Healthy Nuclei (%) [9]: 62% | Population Hoechst High Intensity Objects (%) [9]: 2% | Population Membrane Permeable-Phenotype (%) [9]: 0% | Population Mitochondria Different-Phenotype (%) [9]: 2% | Population Mitotic Cells (%) [9]: 30% | Population Normal (%) [9]: 97% | Population Pyknosed Nuclei (%) [9]: 15% | Population Tubulin-Different-Phenotype (%) [9]: 20% | Total Cell Count [9]: 137 | Population Apoptotic (%) [10]: 50% | Population Fragmented Nuclei (%) [10]: 36% | Population Healthy Nuclei (%) [10]: 49% | Population Hoechst High Intensity Objects (%) [10]: 3% | Population Membrane Permeable-Phenotype (%) [10]: 2% | Population Mitochondria Different-Phenotype (%) [10]: 6% | Population Mitotic Cells (%) [10]: 50% | Population Normal (%) [10]: 96% | Population Pyknosed Nuclei (%) [10]: 14% | Population Tubulin-Different-Phenotype (%) [10]: 54% | Total Cell Count [10]: 101 | Population Apoptotic (%) [11]: 40% | Population Fragmented Nuclei (%) [11]: 26% | Population Healthy Nuclei (%) [11]: 58% | Population Hoechst High Intensity Objects (%) [11]: 3% | Population Membrane Permeable-Phenotype (%) [11]: 0% | Population Mitochondria Different-Phenotype (%) [11]: 0% | Population Mitotic Cells (%) [11]: 59% | Population Normal (%) [11]: 96% | Population Pyknosed Nuclei (%) [11]: 14% | Population Tubulin-Different-Phenotype (%) [11]: 31% | Total Cell Count [11]: 227 | Population Apoptotic (%) [12]: 66% | Population Fragmented Nuclei (%) [12]: 50% | Population Healthy Nuclei (%) [12]: 39% | Population Membrane Permeable-Phenotype (%) [12]: 9% | Population Mitochondria Different-Phenotype (%) [12]: 9% | Population Mitotic Cells (%) [12]: 33% | Population Pyknosed Nuclei (%) [12]: 10% | Population Tubulin-Different-Phenotype (%) [12]: 60% | Total Cell Count [12]: 114

From ChEMBL document CHEMBL5058577, “EUbOPEN Chemogenomics Library 2 (Multiplex)” (2022)
